These results are taken from publication PMC7138454 (Journal of medicinal chemistry, 2014).

Structures are written as SMILES. “And” between values parts separate entries of the source, which are not always exact repeats. Equal values may be shown once. “Also recorded” adds a separate entry of the source. Read-outs that look alike come from different tables or passages of the source.

The subject of data set [1] is fMLP. The data set can be described thus: Selectivity: calcium mobilization in neutrophils in response to fMLP. It is filed as cell-based, human. As to conditions: compound 10 μM; fMLP 100 nM. The essentials: (§1)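 Neutrophils were prepared by dextran sedimentation, Ficoll and hypotonic lysis, loaded with indo-1 AM, and placed in a stirred cuvette at 37 °C in PBS with Ca++ 1.8 mM and Mg++ 1 mM. Fluorescence was read at excitation 331 nm and emission 410 nm. Vehicle or test compound was added at baseline, 5-oxo-ETE (10 nM final) 2 min later, and the second agonist 2 min after that. Digitonin (0.1% final) followed 1 min later for maximal signal.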
For orientation: Calcium assays in cells follow changes in intracellular calcium, usually with a dye or a luminescent sensor.

The target in data set [2] is T1, OXE receptor (Homo sapiens, UniProt Q8TDS5). The experiment in a line: 5-oxo-ETE-induced calcium mobilization in indo-1-loaded neutrophils. It is filed as cell-based. The following applies: for Effect on 5-oxo-ETE-induced calcium mobilization: compound 10 μM.
T1 sequence (Q8TDS5 whole entry): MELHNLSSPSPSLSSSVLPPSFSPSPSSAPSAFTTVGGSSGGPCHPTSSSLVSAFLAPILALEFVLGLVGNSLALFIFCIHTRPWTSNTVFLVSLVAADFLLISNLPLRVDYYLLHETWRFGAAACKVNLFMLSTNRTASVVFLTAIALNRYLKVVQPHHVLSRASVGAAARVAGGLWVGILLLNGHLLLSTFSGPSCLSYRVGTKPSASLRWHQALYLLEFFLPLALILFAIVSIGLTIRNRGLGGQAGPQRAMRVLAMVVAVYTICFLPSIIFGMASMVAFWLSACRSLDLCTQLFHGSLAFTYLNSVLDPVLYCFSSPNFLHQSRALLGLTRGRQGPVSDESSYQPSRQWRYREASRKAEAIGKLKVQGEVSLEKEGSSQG
The nature of data set [3]: Preliminary pharmacokinetic experiments in rats, oral administration. It is filed as in vivo, rat. The following applies: unpublished data.
For data set [4], the system named is IL-8. The experiment in a line: Selectivity: calcium mobilization in neutrophils in response to IL-8. The following applies: compound 10 μM; IL-8 10 nM. The format is cell-based, human. The procedure, abridged:
as §1

Data set [5] has as its system PAF. The data set can be described thus: Selectivity: calcium mobilization in neutrophils in response to PAF. The format is cell-based, human. As to conditions: compound 10 μM; PAF 10 nM. The essentials:
as §1

Data set [6] has as its system LTB4. The experiment in a line: Selectivity: calcium mobilization in neutrophils in response to LTB4. The format is cell-based, human. As to conditions: compound 10 μM; LTB4 10 nM. The procedure, abridged:
as §1

A short description of data set [7]: Metabolism by rat liver homogenates in medium favoring β-oxidation. The following applies: medium containing ATP, CoA, L-carnitine and NAD+. The format is in vitro ADME.
A short description of data set [8]: Metabolism by rat liver homogenates in the presence of NADPH. The following applies: 20 μM, NADPH 1 mM, 60 min, 37 °C. The format is in vitro ADME. The essentials: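 Liver from male Sprague-Dawley rats was homogenised in ice-cold 0.25 M sucrose and spun at 600 × g for 10 min; the supernatant served as homogenate. It was incubated with test compound (20 μM) in phosphate buffer (pH 7.4, 50 mM final) with NADPH (1 mM final) for 60 min at 37 °C. Reactions were stopped with ice-cold MeOH. Products were analysed by reversed-phase C18 HPLC (22–42% acetonitrile gradient, 0.02% acetic acid) with photodiode-array UV detection.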

In data set [9] the target is T1, OXE receptor. As to conditions: concentration of 30 μM; cited from earlier work.
Data set [10] deals with OXE receptor. The following applies: cited from earlier work.
The target in data set [11] is T1, OXE receptor. The following applies: cited from earlier work.
For data set [12], the system named is neutrophils. The experiment in a line: 5-oxo-ETE-induced actin polymerization in neutrophils. The format is cell-based, human. As to conditions: 5-oxo-ETE 10 nM. The procedure, abridged: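 Unfractionated leukocytes came from healthy-donor blood by dextran sedimentation and hypotonic lysis. They were labelled with APC anti-CD49d (30 min, ice) and held at 5.5 × 10^6 cells/ml in PBS with Ca++ 1.8 mM and Mg++ 1 mM. Cells were preincubated 5 min at 37 °C with DMSO vehicle or test compound, then given 5-oxo-ETE (10 nM final) for 20 s. They were fixed in formaldehyde (8.5% final), permeabilised with lysophosphatidylcholine and stained overnight at 4 °C with NBD-phallacidin (0.3 μM final). F-actin was read by flow cytometry.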

For data set [13], the system named is eosinophils. The data set can be described thus: 5-oxo-ETE-induced actin polymerization in eosinophils. The format is cell-based, human. The following applies: 5-oxo-ETE 10 nM.
The target of data set [14] is T1, OXE receptor. The data set can be described thus: Agonist activity: calcium mobilization in neutrophils by the compound itself. It is filed as cell-based. The procedure, abridged:
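Neutrophils were isolated by dextran sedimentation, Ficoll centrifugation and hypotonic lysis, then loaded with indo-1 AM. In PBS with Ca++ 1.8 mM and Mg++ 1 mM (final, added 5 min before), cells sat in a stirred cuvette at 37 °C. Fluorescence was read at excitation 331 nm and emission 410 nm. After a stable baseline, DMSO vehicle or test compound was added, and 2 min later 5-oxo-ETE (10 nM final). Digitonin (0.1% final) gave maximal fluorescence.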

Where [15] appears, read: calcium mobilization, 5-oxo-ETE 10 nM.

As to `CCCCCCc1cc2ccc(Cl)cc2n1C(=O)CC(C)CC(=O)O` (racemic) [compound 34, 5-(6-Chloro-2-hexyl-indol-1-yl)-3-methyl-5-oxo-pentanoic acid], the “Effect on calcium response to fMLP” value in data set [1] is “no effect”. Also, the “Effect on 5-oxo-ETE-induced calcium mobilization” value in [2] (5-oxo-ETE 10 nM) is “completely blocked”. For the same molecule, in data set [3], the “Appearance in the blood” value is “appear rapidly in the blood”. Moreover, the “Effect on calcium response to IL-8” value in data set [4] is “no effect”. Also, the “Effect on calcium response to PAF” value in data set [5] is listed as “no effect”. In addition, the “Effect on calcium response to LTB4” value in data set [6] is reported as “no effect”. Besides, the “Metabolism under conditions favoring β-oxidation” value in data set [7] is listed as “Negligible metabolism; also recorded: no evidence for the metabolism”. For the same molecule, in [8], the “Converted to a more polar product” value was “about 12%” and the “Extent of metabolism” value was “metabolized to a small extent”.

As usually defined, the IC50 is the midpoint of a concentration-inhibition curve. Regarding `CCCCCCc1c(C(=O)CC(C)CC(=O)O)c2cc(Cl)ccc2n1C` (racemic) [compound 53, 5-(5-Chloro-2-hexyl-1-methyl-1H-indol-3-yl)-3-methyl-5-oxo-pentanoic acid], the “Effect on calcium response to fMLP” value in [1] is “no effect”. In addition, in data set [2] (IC50, inhibition of 5-oxo-ETE-induced calcium mobilization in neutrophils, 5-oxo-ETE 10 nM added 2 min after antagonist), the IC50 was 28 nM and ~30 nM. Besides, the “Further increase in antagonist potency relative to 51 and 52” value in data set [2] (setting [15]) is given as “over 10 fold”. For the same molecule, the “Effect on 5-oxo-ETE-induced calcium mobilization” value in data set [2] (5-oxo-ETE 10 nM) is given as “completely blocked”. In addition, the “Appearance in the blood” value in data set [3] is given as “appear rapidly in the blood”. Further, in [4], the “Effect on calcium response to IL-8” value is on record as “no effect”. Also, in data set [5], the “Effect on calcium response to PAF” value was “no effect”. In data set [6], the “Effect on calcium response to LTB4” value is given as “no effect”. Besides, the “Metabolism under conditions favoring β-oxidation” value in data set [7] is recorded as “Negligible metabolism; also recorded: no evidence for the metabolism”. Further, in [8], the “Extent of metabolism” value is “metabolized to an even lesser extent”.

Take `O=C(O)CCCC(=O)n1ccc2ccccc21` [1(5-oxovalerate)indole]: in [9], the Antagonist activity result is on record as “no detectable activity”.

Turning to `CCCCC/C=C\C/C=C\C/C=C\C=C\[C@@H](O)CCCC(=O)O` [5-HETE, 5S-hydroxy-6E,8Z,11Z,14Z-eicosatetraenoic acid], in data set [10], the “Times less potent than 5-oxo-ETE” value is on record as 100 times.

In the case of `CCCCC/C=C\C[C@H](O)/C=C/C=C\C=C\C(=O)CCCC(=O)O` [5-oxo-12-HETE, 5-oxo-12S-hydroxy-6E,8Z,10E,14Z-eicosatetraenoic acid], the “Agonist activity (calcium mobilization by the compound itself)” value in data set [11] was “Neither compound mobilized intracellular calcium; also recorded: not itself affecting intracellular calcium levels”.

Take `O=C(O)CCCC(=O)/C=C/C=C\C/C=C\C/C=C\CCCCCO` [5-oxo-20-hydroxy-ETE]: the “Times less potent than 5-oxo-ETE” value in [10] is recorded as 100 times.

For `CCCCC/C=C\C[C@H](O)/C=C/C=C/C=C/C(=O)CCCC(=O)O` [8-trans-5-oxo-12-HETE], the “Agonist activity (calcium mobilization by the compound itself)” value in [11] is given as “Neither compound mobilized intracellular calcium”.

Take `CCCCC/C=C\CC(=O)/C=C/C=C\C/C=C\CCCC(=O)O` [12-oxo-ETE]: in data set [10], the “Activation of the OXE receptor” value was “do not activate the OXE receptor”.

As for `CCCCCC(=O)/C=C/C=C\C/C=C\C/C=C\CCCC(=O)O` [15-oxo-ETE], the “Activation of the OXE receptor” value in [10] is “do not activate the OXE receptor”.

`CSc1nc2ccc3nc(NC(=O)C(c4ccccc4)c4ccccc4)sc3c2s1` [Gue1654, 7-(methylthio)-2-[(2,2-diphenylacetyl)amino]benzo[1,2-d:4,3-d′]bisthiazole]: the “Times less potent than 53 and 34 in blocking actin polymerization in neutrophils” value in data set [12] is given as “about 10 times”. Also, the “Times less potent than 53 and 34 in blocking actin polymerization in eosinophils” value in [13] is on record as “about 10 times”.

Take `CCCCCCc1c(C(=O)CCCC(=O)O)c2cc(Cl)ccc2n1C` [compound 51, 5-(5-chloro-2-hexyl-1-methyl-1-H-indol-3-yl)-5-oxo-pentanoic acid]: in [2] (setting [15]), the “Antagonist potency compared with 27” value is given as “less potent than 27” and the “Increase in antagonist potency relative to 50” value is on record as “about 10 times”.

With `CCCCCCc1c(C(=O)CC(C)CC(=O)O)c2cc(Br)ccc2n1C` (stereo not drawn) [compound 54, 5-(5-bromo-2-hexyl-1-methyl-1-H-indol-3-yl)-3-methyl-5-oxo-pentanoic acid], the “Antagonist potency compared with 53” value in data set [2] (setting [15]) is “equipotent”.

With `CCCCCCc1c(C(=O)CC(C)CC(=O)O)c2ccc(Cl)cc2n1C` (stereo not drawn) [compound 56, 5-(6-chloro-2-hexyl-1-methyl-1-H-indol-3-yl)-3-methyl-5-oxo-pentanoic acid], the “Increase in antagonist potency relative to 52” value in [2] (setting [15]) was “about 4 fold”.

In the case of `CCCCCCc1nc2ccccc2cc1C(=O)CCCC(=O)O` [quinoline derivative], the “Agonist activity (calcium mobilization by the compound itself)” value in [14] is given as “did not act as an agonist”.
